pKd: −log10 of the molar value. “And” between values parts separate entries of the source, which are not always exact repeats. Equal entries are not always repeated. Blank lines part the entries; values can stand above or below the compound they belong to.
Key:
Cytochrome P450 2B6 [1] = biological target: T1, Cytochrome P450 2B6 (Homo sapiens, UniProt P20813, K262R/Y226H); experiment: Isothermal titration calorimetry; assay type: binding; conditions: 25 °C
T1 sequence (P20813 with tags, fused parts or gaps Y226H/K262R limits assumed): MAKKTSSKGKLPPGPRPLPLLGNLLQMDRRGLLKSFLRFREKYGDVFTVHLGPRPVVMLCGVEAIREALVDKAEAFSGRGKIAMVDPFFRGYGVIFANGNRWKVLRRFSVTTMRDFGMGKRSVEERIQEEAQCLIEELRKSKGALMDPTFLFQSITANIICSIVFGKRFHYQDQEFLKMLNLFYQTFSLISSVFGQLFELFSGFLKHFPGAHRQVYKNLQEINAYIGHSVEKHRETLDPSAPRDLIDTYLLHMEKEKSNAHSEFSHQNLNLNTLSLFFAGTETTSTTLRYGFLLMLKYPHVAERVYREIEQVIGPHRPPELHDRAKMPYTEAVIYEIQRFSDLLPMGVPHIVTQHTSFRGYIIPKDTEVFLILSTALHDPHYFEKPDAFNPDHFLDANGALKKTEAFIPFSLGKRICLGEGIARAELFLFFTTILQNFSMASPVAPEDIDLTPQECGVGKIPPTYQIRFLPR

Cytochrome P450 2B6 [2] = biological target: T1, Cytochrome P450 2B6; experiment: Spectral binding titration; conditions: for pKd: mean (SD)
Outline: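 Human 2B6 (Y226H/K262R), co-expressed with GroEL/ES in E. coli JM109 and purified by Ni-NTA then CM-Sepharose; P450 quantified by reduced CO difference spectra. Titrated at 25 °C with stirring in 50 mM K-phosphate pH 7.4, 500 mM NaCl, 1 mM EDTA, 1 mM TCEP. Ligand was added from acetone (<1% final) and 350–700 nm spectra were recorded. High-spin fraction was derived by PCA against spin-state standards. KS came from a tight-binding fit, or a Hill fit for one ligand.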

2B6 [3] = conditions: cited from earlier work
Cytochrome P450 2A6 [4] = biological target: T2, Cytochrome P450 2A6 (Homo sapiens, UniProt P11509); experiment: Isothermal titration calorimetry; assay type: binding; conditions: 25 °C
T2 sequence (P11509 with tags, fused parts or gaps limits assumed): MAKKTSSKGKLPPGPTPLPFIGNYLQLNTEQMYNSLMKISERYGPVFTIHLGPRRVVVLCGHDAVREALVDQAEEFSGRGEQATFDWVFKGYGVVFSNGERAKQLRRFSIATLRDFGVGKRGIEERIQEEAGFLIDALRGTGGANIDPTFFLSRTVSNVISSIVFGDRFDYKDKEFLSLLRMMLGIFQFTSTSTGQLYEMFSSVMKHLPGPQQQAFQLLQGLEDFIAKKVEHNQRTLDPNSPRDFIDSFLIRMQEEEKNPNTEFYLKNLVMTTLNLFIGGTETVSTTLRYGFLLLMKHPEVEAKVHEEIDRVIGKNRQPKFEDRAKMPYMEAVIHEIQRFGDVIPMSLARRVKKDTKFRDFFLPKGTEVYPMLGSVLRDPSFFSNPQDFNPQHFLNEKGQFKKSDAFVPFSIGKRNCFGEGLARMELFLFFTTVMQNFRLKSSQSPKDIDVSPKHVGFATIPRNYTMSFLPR

Cytochrome P450 2A6 [5] = biological target: T2, Cytochrome P450 2A6; experiment: Spectral binding titration; conditions: read-out: Ks (spectral dissociation constant), 25 °C, mean (SD)
2B6 [6] = experiment: Maximal binding affinity for 2B6 predicted from logP; set-up: species or system human; conditions: 298 K, based solely on enthalpy of desolvation, −1.364×logP

- KD (KA^−1 from ITC) (Cytochrome P450 2B6 [1]; mean (SD)): 1.82 (0.61) 10^−6 M
- ΔG (Cytochrome P450 2B6 [1]; ITC, mean (SD)): −7.5 (1.4) kcal/mol
- ΔS (Cytochrome P450 2B6 [1]; ITC, mean (SD)): 3.2 (2.3) cal/mol/K
- ΔH (Cytochrome P450 2B6 [1]; ITC, mean (SD) of at least three experiments): −6.3 (2.2) kcal/mol
- spectral shift upon binding (Cytochrome P450 2B6 [2]; 2B6, increase at 390 nm, decrease at 417 nm): Type I spectral shift
- pKd (Cytochrome P450 2B6 [2]; read-out: Ks measured using the Hill equation giving the S50, spectral titration, 2B6, Hill equation, n=2): 5.80
- ΔFh (maximal increase in fraction of high-spin P450) (Cytochrome P450 2B6 [2]; spectral titration, 25 °C, 2B6): 42.5 ± 3.4% and 42.5 (3.4) %
Compound: CC1=CCC2C(C1)C2(C)C (single isomer, unassigned; (+)) [(+)-3-carene]

Compound: COC(=O)[C@H](c1ccccc1Cl)N1CCc2sccc2C1 [clopidogrel]
- change in the fraction of high-spin P450 (2B6 [3]): 2 – 4%

Compound: Clc1ccccc1CN1CCc2sccc2C1 [ticlopidine]
- change in the fraction of high-spin P450 (2B6 [3]): 2 – 4%

Compound: (+)-α-Pinene
- KD (KA^−1 from ITC) (Cytochrome P450 2B6 [1]; mean (SD)): 0.22 (0.17) 10^−6 M
- pKd (Cytochrome P450 2B6 [1]; ITC): ~6.66
- KD (KA^−1 from ITC) (Cytochrome P450 2A6 [4]; mean (SD)): 0.17 (0.05) 10^−6 M
- pKd (Cytochrome P450 2A6 [4]; ITC): ~6.77
- pKd (Cytochrome P450 2A6 [5]): 4.47
- maximal binding affinity predicted from logP (2B6 [6]): ~ −6 kcal/mol
- pKd (Cytochrome P450 2B6 [2]; read-out: Ks (spectral dissociation constant), spectral titration, 25 °C, 2B6): 6.42

Reference: article PMC3754432 (Journal of the American Chemical Society, 2013)
